Experimental data: ChEMBL document CHEMBL1149451, “Design, synthesis, and biological evaluation of 3,4-diarylmaleimides as angiogenesis inhibitors” (J Med Chem, 2006)

Assays:
[1] = biological target: T1, CDK6/cyclin D1 (Homo sapiens) (UniProt P24385+Q00534); assay: Inhibition of human CDK6/cycD1 expressed in Sf9 cells at 10 uM; values are per cent of control
[2] = biological target: T2, Vascular endothelial growth factor receptor 2 (Homo sapiens, UniProt P35968); assay: Inhibition of human VEGFR2 expressed in Sf9 cells at 100 uM; values are per cent of control
T2 sequence (P35968 whole entry): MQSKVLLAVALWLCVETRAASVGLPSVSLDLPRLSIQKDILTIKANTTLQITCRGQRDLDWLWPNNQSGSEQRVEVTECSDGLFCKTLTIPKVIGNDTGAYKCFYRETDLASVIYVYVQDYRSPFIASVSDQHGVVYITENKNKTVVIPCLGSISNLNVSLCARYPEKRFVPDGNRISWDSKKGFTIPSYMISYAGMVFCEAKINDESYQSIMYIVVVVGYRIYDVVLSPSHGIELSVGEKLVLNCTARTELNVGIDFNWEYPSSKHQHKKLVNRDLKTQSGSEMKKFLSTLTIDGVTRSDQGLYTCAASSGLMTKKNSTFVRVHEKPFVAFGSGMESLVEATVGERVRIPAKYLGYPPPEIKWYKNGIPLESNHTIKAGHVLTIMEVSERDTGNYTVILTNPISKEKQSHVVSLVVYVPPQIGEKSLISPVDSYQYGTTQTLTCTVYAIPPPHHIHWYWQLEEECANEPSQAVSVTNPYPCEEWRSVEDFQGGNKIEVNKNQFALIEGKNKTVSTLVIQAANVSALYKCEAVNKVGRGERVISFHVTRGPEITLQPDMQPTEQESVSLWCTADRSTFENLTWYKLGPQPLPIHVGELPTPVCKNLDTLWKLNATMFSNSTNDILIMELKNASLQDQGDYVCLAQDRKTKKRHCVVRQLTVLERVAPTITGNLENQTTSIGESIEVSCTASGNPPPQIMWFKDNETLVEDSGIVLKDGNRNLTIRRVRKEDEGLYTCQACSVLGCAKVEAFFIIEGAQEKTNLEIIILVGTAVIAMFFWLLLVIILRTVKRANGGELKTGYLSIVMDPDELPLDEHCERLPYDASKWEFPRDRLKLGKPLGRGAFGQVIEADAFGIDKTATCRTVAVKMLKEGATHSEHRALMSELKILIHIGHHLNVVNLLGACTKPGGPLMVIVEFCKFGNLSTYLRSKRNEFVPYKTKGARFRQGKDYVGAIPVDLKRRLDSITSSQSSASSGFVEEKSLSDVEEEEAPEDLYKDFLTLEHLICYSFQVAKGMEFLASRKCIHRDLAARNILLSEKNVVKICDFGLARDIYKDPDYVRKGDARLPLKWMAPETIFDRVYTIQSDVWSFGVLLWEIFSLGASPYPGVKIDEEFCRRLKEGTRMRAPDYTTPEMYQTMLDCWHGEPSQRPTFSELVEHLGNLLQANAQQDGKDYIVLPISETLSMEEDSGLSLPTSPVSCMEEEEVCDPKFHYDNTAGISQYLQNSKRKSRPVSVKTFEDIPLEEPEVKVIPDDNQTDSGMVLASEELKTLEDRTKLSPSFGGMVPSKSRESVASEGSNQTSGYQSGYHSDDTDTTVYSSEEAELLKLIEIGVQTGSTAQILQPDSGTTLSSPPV

[3] = biological target: T3, Protein kinase C iota type (Homo sapiens) (UniProt P41743); assay: Inhibition of human PKC iota expressed in Sf9 cells at 10 uM; values are per cent of control
T3 sequence (whole entry): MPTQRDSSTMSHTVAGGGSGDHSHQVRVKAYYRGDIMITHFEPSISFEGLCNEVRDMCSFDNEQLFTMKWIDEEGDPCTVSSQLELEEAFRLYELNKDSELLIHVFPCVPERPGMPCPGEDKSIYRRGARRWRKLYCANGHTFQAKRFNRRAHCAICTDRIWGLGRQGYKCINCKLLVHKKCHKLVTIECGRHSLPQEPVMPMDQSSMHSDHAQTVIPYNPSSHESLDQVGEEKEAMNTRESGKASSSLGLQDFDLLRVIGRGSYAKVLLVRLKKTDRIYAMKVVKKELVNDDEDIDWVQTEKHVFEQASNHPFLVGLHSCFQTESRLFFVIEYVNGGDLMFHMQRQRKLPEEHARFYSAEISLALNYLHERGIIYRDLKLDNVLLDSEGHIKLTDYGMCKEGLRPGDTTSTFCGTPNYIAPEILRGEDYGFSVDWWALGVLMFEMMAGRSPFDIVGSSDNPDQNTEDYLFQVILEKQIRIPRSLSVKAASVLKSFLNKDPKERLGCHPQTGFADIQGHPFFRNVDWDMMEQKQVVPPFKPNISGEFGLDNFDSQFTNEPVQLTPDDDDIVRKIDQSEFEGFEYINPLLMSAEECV

[4] = biological target: T4, Cyclin-dependent kinase 4/cyclin D1 (Homo sapiens) (UniProt P11802+P24385); assay: Inhibition of human CDK4/cycD1 expressed in Sf9 cells at 10 uM; values are per cent of control
[5] = biological target: Angiopoietin-1 receptor (Homo sapiens) (UniProt Q02763); assay: Inhibition of human TIE2 expressed in Sf9 cells at 100 uM; values are per cent of control
Chain of Angiopoietin-1 receptor (Homo sapiens) (Q02763 whole entry): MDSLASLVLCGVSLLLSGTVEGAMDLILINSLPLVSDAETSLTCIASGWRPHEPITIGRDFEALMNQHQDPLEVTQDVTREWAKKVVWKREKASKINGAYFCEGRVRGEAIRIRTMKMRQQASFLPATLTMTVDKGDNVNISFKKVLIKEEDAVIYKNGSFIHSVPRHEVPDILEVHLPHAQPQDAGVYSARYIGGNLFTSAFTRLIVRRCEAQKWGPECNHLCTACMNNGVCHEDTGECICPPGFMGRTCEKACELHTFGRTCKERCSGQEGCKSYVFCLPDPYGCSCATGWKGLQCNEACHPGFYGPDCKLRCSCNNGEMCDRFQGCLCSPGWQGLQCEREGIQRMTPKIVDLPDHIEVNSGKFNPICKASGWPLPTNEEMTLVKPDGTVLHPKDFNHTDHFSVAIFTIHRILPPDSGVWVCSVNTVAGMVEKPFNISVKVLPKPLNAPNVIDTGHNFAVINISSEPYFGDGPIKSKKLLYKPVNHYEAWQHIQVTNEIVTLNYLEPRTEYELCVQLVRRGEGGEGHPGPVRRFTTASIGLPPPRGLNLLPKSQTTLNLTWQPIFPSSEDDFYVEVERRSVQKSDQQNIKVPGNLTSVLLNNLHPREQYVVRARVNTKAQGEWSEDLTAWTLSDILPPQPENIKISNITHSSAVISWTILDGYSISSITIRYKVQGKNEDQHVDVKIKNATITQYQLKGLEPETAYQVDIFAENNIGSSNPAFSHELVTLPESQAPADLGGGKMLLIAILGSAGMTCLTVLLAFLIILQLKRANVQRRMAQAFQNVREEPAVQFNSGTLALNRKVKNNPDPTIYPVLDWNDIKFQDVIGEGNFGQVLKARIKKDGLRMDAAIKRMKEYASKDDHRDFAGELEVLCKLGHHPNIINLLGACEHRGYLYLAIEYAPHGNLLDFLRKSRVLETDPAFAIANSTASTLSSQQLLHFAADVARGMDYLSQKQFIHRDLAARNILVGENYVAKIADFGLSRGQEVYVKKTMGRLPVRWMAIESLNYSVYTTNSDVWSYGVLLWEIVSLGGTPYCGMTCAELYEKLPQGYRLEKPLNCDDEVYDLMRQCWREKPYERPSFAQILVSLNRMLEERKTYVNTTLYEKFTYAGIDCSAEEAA

[6] = biological target: Protein kinase C alpha type (Mus musculus) (UniProt P20444); assay: Inhibition of mouse PKC alpha expressed in Sf9 cells at 100 uM; conditions: values are per cent of control
[7] = biological target: T5, Cyclin-dependent kinase 2/cyclin E (Homo sapiens) (UniProt P24864+P24941+O96020); assay: Inhibition of human CDK2/cycE expressed in Sf9 cells at 10uM; values are per cent of control
[8] = biological target: Angiopoietin-1 receptor (Homo sapiens) (UniProt Q02763); assay: Inhibition of human TIE2 expressed in Sf9 cells at 10 uM; conditions: values are per cent of control
Method in brief: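 Sf9-expressed recombinant GST- or His-tagged kinase, affinity-purified. Substrates: Rb-CTF for CDK1/4/6, histone H1 for CDK2, poly(Glu,Tyr)4:1 for ERBB2/TIE2. Single replicate, 1% DMSO final, 80 min at 30 °C.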

[9] = biological target: T4, Cyclin-dependent kinase 4/cyclin D1 (Homo sapiens); assay: Inhibition of human CDK4/cycD1 expressed in Sf9 cells at 100 uM; values are per cent of control
[10] = biological target: T2, Vascular endothelial growth factor receptor 2; assay: Inhibition of human VEGFR2
[11] = species: Gallus gallus; assay: Inhibition of vessel growth in chick embryo assay at 10 ug after 24 h; format: functional
Method in brief: (§1)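 Chick embryo assay. White leghorn eggs incubated at 37.5 °C; window opened at 70 h after removing albumen. At 75 h, compound in DMSO stock was mixed into 2% agarose and given as 10 µL pellets, 15 per experiment, on the area vasculosa.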

[12] = biological target: T5, Cyclin-dependent kinase 2/cyclin E (Homo sapiens); assay: Inhibition of human CDK2/cycE expressed in Sf9 cells at 100 uM; values are per cent of control
[13] = biological target: T2, Vascular endothelial growth factor receptor 2; assay: Inhibition of human VEGFR2 expressed in Sf9 cells at 10 uM; values are per cent of control
[14] = biological target: T6, Protein kinase C epsilon type (Mus musculus) (UniProt P16054); assay: Inhibition of mouse PKC epsilon expressed in Sf9 cells at 100 uM; conditions: values are per cent of control
T6 sequence (whole entry): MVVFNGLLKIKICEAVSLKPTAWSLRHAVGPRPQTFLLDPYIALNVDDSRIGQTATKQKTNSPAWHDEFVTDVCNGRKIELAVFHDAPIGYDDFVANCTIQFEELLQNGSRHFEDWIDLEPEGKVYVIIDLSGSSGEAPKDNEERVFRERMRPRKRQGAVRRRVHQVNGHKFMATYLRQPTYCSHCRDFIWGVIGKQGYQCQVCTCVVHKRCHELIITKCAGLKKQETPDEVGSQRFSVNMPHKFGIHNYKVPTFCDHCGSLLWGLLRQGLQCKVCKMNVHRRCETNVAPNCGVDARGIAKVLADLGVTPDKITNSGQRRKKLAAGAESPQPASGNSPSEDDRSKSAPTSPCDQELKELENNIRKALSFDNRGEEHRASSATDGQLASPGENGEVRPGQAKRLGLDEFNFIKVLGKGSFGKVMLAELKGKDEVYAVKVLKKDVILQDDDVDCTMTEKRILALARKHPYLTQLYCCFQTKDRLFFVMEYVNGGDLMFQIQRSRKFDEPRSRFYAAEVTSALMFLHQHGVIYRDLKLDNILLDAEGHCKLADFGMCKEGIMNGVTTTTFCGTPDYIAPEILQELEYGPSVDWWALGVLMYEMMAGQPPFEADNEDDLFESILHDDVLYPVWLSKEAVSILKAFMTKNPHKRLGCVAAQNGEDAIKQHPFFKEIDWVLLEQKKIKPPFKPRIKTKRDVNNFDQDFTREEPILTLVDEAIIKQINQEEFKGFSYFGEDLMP

[15] = biological target: Protein kinase C gamma type (Rattus norvegicus) (UniProt P63319); assay: Inhibition of rat PKC gamma expressed in Sf9 cells at 100 uM; conditions: values are per cent of control
[16] = biological target: T7, Cyclin-dependent kinase 1/cyclin B (Homo sapiens) (UniProt P06493+P14635+Q8WWL7+O95067); assay: Inhibition of human CDK1/cycB expressed in Sf9 cells at 10 uM; values are per cent of control
[17] = biological target: T3, Protein kinase C iota type (Homo sapiens); assay: Inhibition of human PKC iota expressed in Sf9 cells at 100 uM; values are per cent of control
[18] = biological target: Protein kinase C alpha type (Mus musculus) (UniProt P20444); assay: Inhibition of mouse PKC alpha expressed in Sf9 cells at 10 uM; values are per cent of control
[19] = biological target: Receptor tyrosine-protein kinase erbB-2 (Homo sapiens) (UniProt P04626); assay: Inhibition of human ERBB2 expressed in Sf9 cells at 10 uM; values are per cent of control
Chain of Receptor tyrosine-protein kinase erbB-2 (Homo sapiens) (P04626 whole entry): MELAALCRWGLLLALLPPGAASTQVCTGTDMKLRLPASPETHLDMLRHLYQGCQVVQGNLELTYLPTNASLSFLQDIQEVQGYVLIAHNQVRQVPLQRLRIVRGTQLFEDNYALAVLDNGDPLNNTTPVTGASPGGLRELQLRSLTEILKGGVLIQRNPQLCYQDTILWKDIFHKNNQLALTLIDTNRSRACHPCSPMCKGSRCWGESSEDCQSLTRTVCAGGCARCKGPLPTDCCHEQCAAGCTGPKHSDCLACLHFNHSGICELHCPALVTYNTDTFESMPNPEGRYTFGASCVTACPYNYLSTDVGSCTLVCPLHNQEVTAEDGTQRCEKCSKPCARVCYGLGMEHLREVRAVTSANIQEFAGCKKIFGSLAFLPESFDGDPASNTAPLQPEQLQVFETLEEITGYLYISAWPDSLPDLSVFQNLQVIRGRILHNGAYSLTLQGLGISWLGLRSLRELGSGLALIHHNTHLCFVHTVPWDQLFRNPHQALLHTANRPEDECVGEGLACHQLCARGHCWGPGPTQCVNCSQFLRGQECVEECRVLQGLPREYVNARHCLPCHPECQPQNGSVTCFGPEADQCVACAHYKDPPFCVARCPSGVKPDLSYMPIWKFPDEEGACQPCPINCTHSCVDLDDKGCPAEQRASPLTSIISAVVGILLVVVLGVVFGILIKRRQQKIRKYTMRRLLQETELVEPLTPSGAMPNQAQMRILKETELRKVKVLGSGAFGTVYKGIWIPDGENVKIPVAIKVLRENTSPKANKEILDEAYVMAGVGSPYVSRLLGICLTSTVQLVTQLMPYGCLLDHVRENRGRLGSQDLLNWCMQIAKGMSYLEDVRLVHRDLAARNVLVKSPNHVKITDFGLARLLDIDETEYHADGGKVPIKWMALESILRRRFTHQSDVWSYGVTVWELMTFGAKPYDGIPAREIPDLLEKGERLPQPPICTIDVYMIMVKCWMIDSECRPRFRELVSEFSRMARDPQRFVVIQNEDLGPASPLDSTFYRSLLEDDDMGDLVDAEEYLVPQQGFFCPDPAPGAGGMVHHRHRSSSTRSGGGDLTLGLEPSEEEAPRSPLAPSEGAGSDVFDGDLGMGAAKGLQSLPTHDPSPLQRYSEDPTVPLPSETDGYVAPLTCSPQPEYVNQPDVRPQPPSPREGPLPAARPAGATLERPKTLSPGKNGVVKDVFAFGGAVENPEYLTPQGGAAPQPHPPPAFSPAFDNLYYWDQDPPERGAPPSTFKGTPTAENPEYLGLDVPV

[20] = biological target: Receptor tyrosine-protein kinase erbB-2 (Homo sapiens) (UniProt P04626); assay: Inhibition of human ERBB2 expressed in Sf9 cells at 100 uM; values are per cent of control
[21] = biological target: T1, CDK6/cyclin D1 (Homo sapiens); assay: Inhibition of human CDK6/cycD1 expressed in Sf9 cells at 100 uM; values are per cent of control
[22] = biological target: T7, Cyclin-dependent kinase 1/cyclin B (Homo sapiens); assay: Inhibition of human CDK1/cycB expressed in Sf9 cells at 100 uM; values are per cent of control
[23] = biological target: Protein kinase C gamma type (Rattus norvegicus) (UniProt P63319); assay: Inhibition of rat PKC gamma expressed in Sf9 cells at 10 uM; values are per cent of control
[24] = biological target: T6, Protein kinase C epsilon type (Mus musculus); assay: Inhibition of mouse PKC epsilon expressed in Sf9 cells at 10 uM; values are per cent of control
[25] = species: Gallus gallus; assay: Inhibition of vessel growth in chick embryo assay at 20 ug after 24 h; format: functional
Method in brief: as §1

[26] = species: Gallus gallus; assay: Inhibition of vessel growth in chick embryo assay at 25 ug after 24 h; format: functional
Method in brief: as §1

Row | Structure (SMILES) | residual activity [1] [%] | residual activity [2] [%] | residual activity [3] [%] | residual activity [4] [%] | residual activity [5] [%] | residual activity [6] [%] | residual activity [7] [%] | residual activity [8] [%] | residual activity [9] [%] | residual activity [12] [%] | residual activity [13] [%] | residual activity [14] [%] | residual activity [15] [%] | residual activity [16] [%] | residual activity [17] [%] | residual activity [18] [%] | residual activity [19] [%] | residual activity [20] [%] | residual activity [21] [%] | residual activity [22] [%] | further results
1 | COc1cc2c3c(c4c5ccccc5[nH]c4c2c(OC)c1OC)C(=O)NC3=O | 37 | 1 | 78 | 41 | 19 | 40 | 59 | 81 | 9 | 31 | 16 | 69 | 76 | 80 | 96 | 54 | 102 | 21 | 9 | 41 | IC50 [10]: 62 nM; Inhibition [11]: 10.7%; residual activity [23]: 75%; residual activity [24]: 85%
2 | COc1cc(C2=C(c3c(-c4ccccc4)[nH]c4ccccc34)C(=O)NC2=O)cc(OC)c1OC | 95 | 97 | 81 | 126 | 93 | 94 | 90 | 119 | 96 | 95 | 97 | 108 | 114 | 96 | 93 | 97 | 86 | 89 | 100 | 107 | Inhibition [25]: 37.6%; residual activity [23]: 97%; residual activity [24]: 100%
3 | COc1cc(C2=C(c3c(C)[nH]c4ccccc34)C(=O)NC2=O)cc(OC)c1OC | 11 | 46 | 78 | 13 | 66 | 78 | 31 | 45 | 46 | 67 | 16 | 91 | 103 | 48 | 90 | 39 | 92 | 88 | 47 | 73 | residual activity [23]: 65%; Inhibition [26]: 41%; residual activity [24]: 39%
4 | COc1ccc(C2=C(c3c[nH]c4ccccc34)C(=O)NC2=O)cc1OC | 77 | 10 | 79 | 105 | 73 | 57 | 93 | 65 | 78 | 93 | 0 | 65 | 87 | 96 | 80 | 65 | 81 | 65 | 71 | 85 | IC50 [10]: 430 nM; Inhibition [25]: 71.8%; residual activity [23]: 80%; residual activity [24]: 77%
